Compound activity from PubChem.
An excerpt weighted towards active compounds, which were near 3.6% of everything screened.
Yeast lifespan up – extends the lifespan of yeast; inhibition of the nicotinamide effect, % at 10 µM; 130,000 compounds, 0.68% hits; S. cerevisiae growth with nicotinamide, OD615; deaD strain in restrictive glucose medium;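 active = inhibition above a set limit, placed 3 SD over the median of all compounds, cut at about 26% in these data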;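 note: 0% = nicotinamide-treated wells and 100% = cells grown without nicotinamide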
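Assay system: engineered S. cerevisiae DeaD replicative-lifespan strain, galactose-grown log-phase cells; medium: restrictive CSMM-D dextrose medium; also added: nicotinamide, 1.5 mM, co-present with compound; schedule: 48 h compound exposure at 30 °C, humidified; detection: absorbance at 615 nm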
Measles CPE – protection of cells from measles virus; 140,000 compounds, 1.5% hits; Measles virus-infected cells, CPE protection, absorbance; protection (pct of control), % at 4 µM; in the data active = protection mostly above about 24%, no sharp cut-off; inactive = mostly below about 26%
RAM inhibit – yeast RAM network inhibition. S. cerevisiae dse1pr::URA3 reporter, 5-FOA growth OD615, 2 d; analog-sensitive cbk1-as2 kinase mutant strain. inhibition, % at 50 µM. 190,000 compounds, 1.8% hits;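 active = inhibition above a set limit, 3 SD over mean compound inhibition, cut at about 8.4% in these data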;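 note: 0% = DMSO-only wells with no growth and 100% = 10 µM 1-NA-PP1 full growth; inhibition rescues growth on 5-FOA so higher OD means more RAM inhibition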
Phagocytosis inh – blocks phagocytosis by macrophages; 110,000 compounds, 0.07% hits; J774A.1 macrophage IgG-bead phagocytosis, imaging; inhibition, % at 5 µM;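 active = inhibition above the mean of the plate negative controls plus 5 SD, cut at about 13% in these data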;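 note: phagocytic index as fraction of beads internalized from green versus red external bead signal; plate controls were DMSO negative control for no effect and cytochalasin-D positive control for full effect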
BB579 growth dn – reduces growth of yeast BB579 in restrictive medium | S. cerevisiae BB579 growth, OD615, 48 h | inhibition, % at 10 µM | 140,000 compounds, 0.51% hits;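 active = inhibition above a set limit, 3 SD over the mean compound inhibition, cut at about 44% in these data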
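Test system: DeaD yeast strain BB579 / Buffer or medium: restrictive glucose-based CSMM-D medium / Doses: single 10 µM dose / Schedule: 4 h cell preincubation, 48 h compound exposure, 30 °C humidified / Technique: culture absorbance at 615 nm / Controls: amphotericin B positive control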
Starred values were filed as active, the others as inactive.

For O=C(CN1CCN(Cc2cccc(Cl)c2)C1=O)NCc1ccccn1 the results were Yeast lifespan up -9.5, Measles CPE 34.2*, RAM inhibit 1.0, Phagocytosis inh 0.1 and BB579 growth dn 1.8.
`COC(=O)c1ccc(C(=O)NCCCCO)cc1` gave RAM inhibit 2.6.
COc1ccc(C)cc1S(=O)(=O)N1CCN(c2cccc(C(F)(F)F)c2)CC1 was read as Yeast lifespan up 0.3, Measles CPE 7.3, RAM inhibit 11.3*, Phagocytosis inh 2.9 and BB579 growth dn -71.6.
Screening Cc1oc(-c2ccccc2F)nc1CN1CCC(C(=O)NCCC2=CCCCC2)CC1 returned Yeast lifespan up 0.7, Measles CPE 23.9*, RAM inhibit 2.5, Phagocytosis inh 3.8 and BB579 growth dn -27.8.
O=c1cc(-c2c(F)c(F)c(F)c(F)c2F)oc2ccccc12 was read as Yeast lifespan up -14.5, Measles CPE 3.9, RAM inhibit 2.2, Phagocytosis inh -0.6 and BB579 growth dn 5.9.
For O=C1c2ccccc2C(=O)N1CCc1csc(-c2ccccc2)n1 the results were Yeast lifespan up -22.4, Measles CPE 39.0*, RAM inhibit 3.2, Phagocytosis inh -0.1 and BB579 growth dn -36.9.
Fc1ccc(Nc2nc(N/N=C/c3ccco3)nc(N3CCCCC3)n2)cc1 was read as RAM inhibit -1.1.
For Cc1nc2cc(NC(=O)Nc3ccc(Br)cc3)ccc2o1 the results were RAM inhibit 4.8.
`Cn1c(CCc2ccc(N)cc2)nc2ccccc21` gave RAM inhibit 0.2.
Screening CN1CCN(Cc2cc(COCc3ccccc3)c3cccnc3c2O)CC1 returned Yeast lifespan up -3.4, Measles CPE 0.3, RAM inhibit -1.1, Phagocytosis inh -0.4 and BB579 growth dn 50.5*.
For COCCN(CCOC)c1nc(S(=O)(=O)c2ccc(C)cc2)c(Cl)s1 the results were Yeast lifespan up -10.9, Measles CPE 28.3*, RAM inhibit 0.9, Phagocytosis inh 1.5 and BB579 growth dn -39.2.
Screening O=C(O)c1ccc(CSc2nc(-c3ccccc3)cc(C(F)(F)F)n2)cc1 returned Yeast lifespan up 4.9, Measles CPE 33.7*, RAM inhibit 7.7 and BB579 growth dn -47.7.
`O=C(O)C1CC=CCC1C(=O)Nc1cccc(F)c1` (stereo not given) gave Yeast lifespan up 1.9, Measles CPE 7.8, RAM inhibit 0.8, Phagocytosis inh -5.2 and BB579 growth dn -35.7.
For CCOc1ccc(N/C(SC)=C(/C#N)C(N)=O)cc1 the results were Yeast lifespan up -9.8, Measles CPE 6.0, RAM inhibit 0.0 and BB579 growth dn -21.1.
Nn1cc(-c2ccccc2)nc1SCC(=O)N1CCN(S(=O)(=O)c2ccc3ccccc3c2)CC1 was read as Yeast lifespan up -6.6, Measles CPE 23.2, RAM inhibit 0.7, Phagocytosis inh 1.1 and BB579 growth dn -4.8.
Screening Cc1c(C)n(CC(O)CN2C(=O)c3ccccc3S2(=O)=O)c2ccccc12 (stereo not given) returned Yeast lifespan up -14.1, Measles CPE 14.3, RAM inhibit 0.7, Phagocytosis inh 4.4 and BB579 growth dn -9.7.
Screening CC(c1ccccc1)N1CCn2c(nc3cc(NC(=O)c4cccs4)ccc32)C1 (stereo not given) returned Yeast lifespan up 55.5*, Measles CPE 2.1, RAM inhibit 0.0, Phagocytosis inh 1.5 and BB579 growth dn -40.5.
O=C(Nc1ccc(C(=O)O)cc1)/C(=C\c1ccc2c(c1)OCO2)NC(=O)c1ccccc1 was read as RAM inhibit 9.2*.
`CCN(CCO)C(=O)C12CCC(C)(C(=O)C1)C2(C)C` (stereo not given) gave Yeast lifespan up 68.0*, Measles CPE 11.0, RAM inhibit 0.3, Phagocytosis inh -2.2 and BB579 growth dn -1.1.
For CNc1oc(-c2cccs2)nc1S(=O)(=O)c1ccccc1 the results were RAM inhibit 1.0.
`Cc1nn(CC(=O)Nc2cc(S(=O)(=O)N(C)C)ccc2Cl)c(C)c1[N+](=O)[O-]` gave Yeast lifespan up 2.2, Measles CPE 40.5*, RAM inhibit 1.8, Phagocytosis inh -3.6 and BB579 growth dn -36.7.
CC1(C)Cc2c(c(N3CCOCC3)nc3sc4c(NCc5ccccc5)nnnc4c23)CS1 was read as Yeast lifespan up -6.8, Measles CPE 2.5, RAM inhibit 8.7*, Phagocytosis inh 0.9 and BB579 growth dn -61.7.
O=C(O)CCc1ccc(-c2cccs2)n1NC(=O)c1ccc(Cl)cc1 was read as Yeast lifespan up -12.8, Measles CPE 7.6, RAM inhibit 1.1, Phagocytosis inh 79.0* and BB579 growth dn 16.1.
Screening Cn1c(O)c(C=NCC2CCNCC2)c(=O)n(C)c1=O returned Measles CPE 2.4, RAM inhibit 1.6 and BB579 growth dn -9.1.
Screening CCCOC(=O)c1ccc(NC(=O)c2nc3nc(C)cc(C)n3n2)cc1 returned RAM inhibit 3.5.
For CC(=O)Oc1ccc(-c2cccc(C(=O)NCCCO)c2)cc1 the results were Yeast lifespan up 4.5, Measles CPE 7.6, RAM inhibit -0.5, Phagocytosis inh -7.6 and BB579 growth dn -15.9.
Screening CCOC(=O)/C(=C\c1cn(C)c2ccccc12)[N+](=O)[O-] returned Yeast lifespan up 43.8*, Measles CPE 26.9, RAM inhibit -1.4, Phagocytosis inh -2.9 and BB579 growth dn -15.4.
COc1ccc(Br)cc1/C=N/NC(=O)c1nc(-c2ccccc2)n2c1CCCCC2 was read as Yeast lifespan up -20.5, Measles CPE 4.4, RAM inhibit 1.2, Phagocytosis inh 0.4 and BB579 growth dn -49.1.
`COc1cccc(S(=O)(=O)N2CCN(c3ccccc3F)CC2)c1` gave Yeast lifespan up -10.5, Measles CPE 33.9*, RAM inhibit 4.7, Phagocytosis inh 0.0 and BB579 growth dn -10.2.
For O=C1Nc2ccccc2C1(c1ccccc1)c1ccccc1 the results were Yeast lifespan up -11.9, Measles CPE 52.0*, RAM inhibit 2.5, Phagocytosis inh 0.7 and BB579 growth dn -63.1.
For COc1ccc(C)cc1NC(=O)COC(=O)c1c(C)noc1C the results were Yeast lifespan up -26.2, Measles CPE 6.7, RAM inhibit 6.3, Phagocytosis inh -0.1 and BB579 growth dn -36.8.
Screening C/C(=N/NC(=O)CNC(=O)c1cccc(F)c1)c1ccc2c(c1)CCCC2 returned RAM inhibit 1.2.
`Nc1nc(-c2ccccc2)c(-c2ccccc2)s1` gave Yeast lifespan up -16.2, Measles CPE 5.2, RAM inhibit 2.0 and BB579 growth dn -23.5.
CCc1ccc(C(=O)/C=C/c2ccc([N+](=O)[O-])o2)cc1 was read as Yeast lifespan up 45.5*, Measles CPE 0.9, RAM inhibit 1.5, Phagocytosis inh 0.1 and BB579 growth dn -59.1.
`CCOC(=O)C1C(c2cc(OC)c(O)c(OC)c2)NC(=S)NC1(O)C(F)(F)F` (stereo not given) gave Yeast lifespan up 11.6, Measles CPE 35.6*, RAM inhibit 1.1, Phagocytosis inh -10.3 and BB579 growth dn -15.4.
CC1(C)CC(CC(=O)Nc2ccc([N+](=O)[O-])cc2)C(=O)O1 (stereo not given) was read as Yeast lifespan up -5.7, Measles CPE 35.0*, RAM inhibit 0.9 and BB579 growth dn -26.0.
